mHtt clearance: mutant huntingtin protein clearance; AID 853; HeLa Exon1htt(103Q)mCFP, aggregate imaging; zero = plate's median compound well; inhibition, % at 1.5 µM; hit rate 0.42% among 47,000;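 active means inhibition of aggregate fluorescence above about 70%, also judged a hit by eye on the cell image, limit read from the data, passing the limit was not always enough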;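 further: cells exposed to compound for three days before fixation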
HEK293 NFkB inh: lowers PMA/ionomycin-induced NF-kB signal in HEK293 cells; hit rate 0.21% among 62,000; AID 465; HEK-293 NF-kB luciferase reporter, luminescence; inhibition, % at 3 µM;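 active means inhibition above the mean of all tested compounds plus 3 SD, cut at about 40% in these data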;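 further: 0% = stimulated DMSO wells and 100% = 10 µM reference inhibitor 5653914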
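Timing: 1 h pretreatment, 16 h stimulation, 37 °C; system: HEK-293 cells with stable firefly luciferase reporter driven by four HIV NF-kB elements; doses: 3 µM once, 0.30% DMSO; measured by: luciferase luminescence; control set: DMSO and 10 µM reference inhibitor; repeats: single test; reagent: PMA plus ionomycin mix as NF-kB-activating stimulus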
M1 antag: blocks the rat M1 muscarinic receptor response to acetylcholine; CHO-M1 cells, Fluo-4 calcium, ACh EC80 antagonist mode; hits give low values; B-score at 10 µM; hit rate 3.4% among 64,000;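 active means calcium fluorescence response, raw or row-and-column corrected B-score, differing from the plate sample mean either way at a set confidence level, mostly lower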
M1 ag: M1 muscarinic receptor agonism; CHO-M1 cells, Fluo-4 calcium fluorescence, agonist mode; hits give high values; B-score at 10 µM; hit rate 3% among 64,000;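 active means fluorescence rise, raw or as B-score row- and column-corrected plate score, outside the 99.7% band of its plate's samples, either direction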
D1 mod: allosteric modulators of human D1 dopamine receptor. B-score at 10 µM. HEK293 D1, CRE-luciferase, dopamine EC30 potentiation; actives deviate in either direction. AID 641. hit rate 5.9% among 58,000;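 active means luminescence count or its row- and column-corrected plate score outside the 99.7% band of the plate's sample wells, on either side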
Target sequence (P21728 whole entry, looked up): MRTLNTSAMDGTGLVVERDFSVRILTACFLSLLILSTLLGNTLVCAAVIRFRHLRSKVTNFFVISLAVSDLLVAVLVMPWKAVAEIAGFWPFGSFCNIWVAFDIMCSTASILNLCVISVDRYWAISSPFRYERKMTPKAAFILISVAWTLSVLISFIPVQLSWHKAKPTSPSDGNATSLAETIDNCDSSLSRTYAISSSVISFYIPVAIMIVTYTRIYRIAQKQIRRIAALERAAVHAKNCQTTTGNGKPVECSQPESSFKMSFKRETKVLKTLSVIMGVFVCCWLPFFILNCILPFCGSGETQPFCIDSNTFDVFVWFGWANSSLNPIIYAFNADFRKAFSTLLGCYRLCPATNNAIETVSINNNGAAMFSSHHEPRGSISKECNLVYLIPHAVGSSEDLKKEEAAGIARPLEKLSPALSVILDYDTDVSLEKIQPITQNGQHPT
Jurkat viability: cytotoxicity toward Jurkat cells | Jurkat E6.1 viability, ATP luminescence, 48 h | inhibition, % at 4 µM | hit rate 1.2% among 56,000 | AID 463;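 active means inhibition above the mean inhibition of all tested compounds plus 3 SD, cut at about 28% in these data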
D1 PAM confirm: D1 receptor (human) allosteric modulation, confirmed | HEK293 D1 CRE-luciferase, dopamine EC30 potentiation; hits give high values | hit rate 88% among 2,200 | luminescence at 10 µM | shares compounds with D1 mod;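 active means luminescence in either of two replicates above the same-plate mean plus 3 SD of the low-dose dopamine control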
D1 no dopamine: activates D1 CRE-luciferase signal without dopamine present; shares compounds with D1 mod; HEK293 D1 CRE-luciferase, luminescence, no dopamine; hits give high values; luminescence at 10 µM; hit rate 0.8% among 1,900; AID 646; in the data active means luminescence above about 3900
Isoprot counter: isoproterenol response counter-screen activity for D1 modulators. shares compounds with D1 mod. HEK293 D1 CRE-luciferase, isoproterenol EC30 counter-screen; hits give high values. luminescence at 10 µM. hit rate 63% among 2,200. AID 647;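 active means luminescence in either replicate above plate mean of wells with a partly effective reference agonist dose plus 3 SD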;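 further: isoproterenol raises cAMP through native beta-adrenoceptor Gs so signal bypasses D1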
* hit, by the source's call; nt = not tested or not shown. Hits are enriched below; roughly 9.5% of the tested compounds scored in any of these assays.

SMILES	mHtt clearance	HEK293 NFkB inh	M1 antag	M1 ag	D1 mod	Jurkat viability	D1 PAM confirm	D1 no dopamine	Isoprot counter
Cc1nn2c3c(cnc2c1-c1ccc(Cl)cc1)C(=O)CC(c1ccco1)C3 (stereo unspecified)	nt	0	-0.045	-0.8	nt	-9	nt	nt	nt
CCOc1ccc(C2=Nn3c(nnc3-c3ccccc3OC)SC2)cc1	-116	nt	-0.36	-0.66	28*	nt	21740*	nt	15468*
Nc1ccc(O)c(-c2nc3ccccc3s2)c1	-52	-7	0.53	-0.68	-0.34	0	nt	nt	nt
CCc1nnc(NC(=O)CSc2nc(C)c3c(c2C#N)CCCC3)s1	-24	nt	-0.44	-0.027	5.8*	nt	11752*	nt	2960*
N#Cc1c2n(c3c(=O)n(Cc4ccc(Cl)cc4)cnc13)CCCCC2	-83	21	-0.43	0.18	11*	6	13432*	1956	4660*
CSc1c(C#N)c(N)c(C#N)c2c1COC(C)(C)C2	-9	21	0.32	-0.56	25*	0	28108*	1616	6432*
CCSC(C)CC1C/C(=N/O)c2c(CC)noc2C1 (stereo unspecified)	nt	-10	nt	nt	5.3*	-6	8312*	1736	2608
COc1ccc(CSc2nnnn2Cc2ccccc2)cc1OC	nt	14	0.96	-0.088	3.6*	1	15068*	1692	4432*
O=c1c2sc3nc(N4CCOCC4)c4c(c3c2ncn1Cc1ccco1)CCCC4	nt	nt	1	0.94	nt	nt	nt	nt	nt
CCSc1nnc(NC(=O)C(CC)Oc2ccccc2)s1 (stereo unspecified)	nt	13	-0.23	-2	0.2	1	nt	nt	nt
CCc1ccc2oc(=O)cc(CN3CCC(C)CC3)c2c1	nt	9	-0.17	-0.57	5.9*	4	10276*	1600	3548*
CCOC(=O)c1sc(N(Cc2ccccc2)C(=O)CSc2nnc(C3CC3)n2N)nc1C	nt	21	-0.12	0.043	6.2*	nt	18736*	1688	4272*
O=C(NCCCN1CCCC1=O)Nc1ccc(F)c(Cl)c1	-30	nt	nt	nt	nt	nt	nt	nt	nt
CSc1nsc(SCC(=O)Nc2c(C)n(C)n(-c3ccccc3)c2=O)n1	nt	13	0.31	-1.2	-0.073	-2	nt	nt	nt
CCOC(=O)c1ccccc1Nc1cc(C)nc2nc(C)nn12	nt	0	0.012	0.6	1.8*	2	10192*	1536	4012*
Nc1nc(-c2ccccc2)nc(-c2ccccc2O)n1	-30	3	-0.51	-0.11	2.4	0	nt	nt	nt
CCCCn1ccnc1C(=O)c1ccc(S(=O)(=O)N(CCOC)CCOC)cc1	-35	14	0.37	0.4	-0.2	8	nt	nt	nt
CCOC(=O)N1CCN(c2ncnc3c2oc2nc(C)c4c(c23)CC(C)(C)OC4)CC1	nt	12	-0.1	-0.11	1.7	-4	nt	nt	nt
COc1cc2c(cc1OC)CN(S(=O)(=O)c1ccc3c(c1)OCCO3)CC2	38	6	-0.34	-1.4	5.3*	7	15328*	1404	3488*
CCCC1=C(C(=O)OCC)C(c2cc(Cl)cc(OC)c2OCc2ccccc2)NC(=O)N1 (stereo unspecified)	13	nt	nt	nt	nt	nt	nt	nt	nt
Cc1cc(C)n(-c2nnc3n2N=C(c2c[nH]c4ccccc24)CS3)n1	45	6	0	0.73	9.8*	57*	10564*	1848	3500*
CCNc1nc(SC(C)C(=O)OC)nc(N2CCOCC2)n1 (stereo unspecified)	nt	1	0.0041	-0.89	7*	nt	16348*	1712	4196*
CCCCn1c(=NC(=O)c2ccco2)c(C(=O)OCC)cc2c(=O)n3ccccc3nc21	-18	17	-1.1	-0.029	5.6*	nt	9240*	1496	2948
CCOC(=O)c1ccccc1NS(=O)(=O)c1ccccc1F	4	15	0.67	1.5	0.0057	2	nt	nt	nt
O=C(c1cc(-c2cccs2)on1)N1CCOCC1	nt	-20	0.41	0.31	-0.68	-2	nt	nt	nt
SMILES	mHtt clearance	HEK293 NFkB inh	M1 antag	M1 ag	D1 mod	Jurkat viability	D1 PAM confirm	D1 no dopamine	Isoprot counter
CCOC(=O)c1oc2ccccc2c1NC(=O)CN1CCN(C)CC1	-10	2	-1.1	0.058	3.5*	-8	8308*	1680	3668*
O=C(NCc1ccc(N2CCCC2=O)cc1)Nc1cccc(Cl)c1	5	16	-0.16	0.14	-0.073	10	nt	nt	nt
COc1ccc(-c2nnc(COc3ccc4ccccc4c3)o2)cc1OC	nt	nt	0.7	-0.53	4.9*	nt	20456*	1420	3496*
COc1ccc(/C=N/n2c(SC)nnc(C(C)(C)C)c2=O)c(OC)c1	45	nt	nt	nt	nt	nt	nt	nt	nt
COc1cccc(-c2nnc(SCC(=O)Nc3cc(C)on3)o2)c1	nt	-4	nt	nt	5.7*	-2	6316*	1520	2832
COc1ccc(CNC(=O)c2cnn3c(C(F)F)cc(C)nc23)cc1OC	nt	-3	-0.72	-2.7	3.9*	9	8268*	1472	4208*
O=C1CC(c2cccs2)c2cc3c(cc2N1)OCCO3 (stereo unspecified)	44	8	0.15	-1.6	7*	4	10536*	1296	4048
CC(C)(C)c1cc(NC(=O)COC(=O)C2CC2)n(-c2ccccc2)n1	0	7	1.6	0.019	2.1	-3	nt	nt	nt
O=C(CCNS(=O)(=O)c1ccc2c(c1)CCC(=O)N2)NCc1ccc2c(c1)OCO2	nt	8	-0.062	0.14	2.9*	2	6928*	1720	2668
COc1cccc(-c2csc3nnc(SCC(=O)c4ccc(NC(C)=O)cc4)n23)c1	nt	3	-0.61	-0.14	3*	7	9644*	1744	3552*
COc1ccccc1-c1nnc2n1N=C(c1ccc(O)c(O)c1)CS2	4	nt	-0.0042	0.31	23*	nt	21320*	nt	12092*
COC(=O)c1nc2n(n1)C(c1ccc(OC)c(OC)c1)C(C(=O)OC1CCCCC1)=C(C)N2 (stereo unspecified)	nt	17	-0.13	1.2	3.3*	nt	7744*	nt	2408
CC1(C)Cc2c(sc3nc(SCC(=O)O)[nH]c(=O)c23)CO1	nt	19	0.046	0.03	-0.61	-6	nt	nt	nt
CCOc1ccc(CCNS(=O)(=O)c2cnc[nH]2)cc1OCC	nt	15	0.22	0.51	25*	8	24048*	nt	3928*
Cc1noc(C)c1COC(=O)c1ccc(-c2nc3ccccc3s2)s1	5	-2	0.013	-0.044	-1.2	-1	nt	nt	nt
Nn1c(SCC(=O)NCc2ccccc2)nnc1C1CC1	-47	8	-0.0083	0.059	0.19	-2	nt	nt	nt
Cc1ccc(-c2nc(C(=O)NC3CCCCCC3)no2)cc1	nt	9	-0.3	0.72	-0.13	-2	nt	nt	nt
CCOC(=O)c1ccc(-n2c(C)nc3ccccc3c2=O)cc1	52	6	0.58	-0.51	0.0093	0	nt	nt	nt
CSc1ccccc1C(=O)NC1CCCCCC1	0	nt	nt	nt	nt	nt	nt	nt	nt

High-throughput results from PubChem BioAssay.
